Reference: PMC9774327 (ACS Omega, 2022)
Where a SMILES comes first, the peptide text is derived from it. Bridges are numbered along the chain shown (N, C = ends). Where no end group is shown, it is not given here. [ ]: non-standard residue; d: D form. S5 = C=CCCC[C@](C)(N)C(=O)O

Assays:
HL-60 cells = test: NBT reduction assay of VDR-mediated cell differentiation; format: cell-based; conditions: 1 μM peptide with 30 nM VD3, 48 h, NBT-positive cells counted
Method in brief: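 HL-60 cells in RPMI-1640 with 10% heat-inactivated FBS were treated 48 h with VD₃ (30 nM) with or without peptide. Cells were then stained with 1 mg/mL NBT plus 320 nM PMA for 30 min at 37 °C. NBT-positive cells were counted microscopically among more than 200 cells and expressed as a percentage. Data are means ± SD of three independent experiments.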

[1] = target: ligand binding domain of rat VDR with a deleted loop region (Ser165–Pro211) (rat) (UniProt P13053); test: fluorescence polarisation
MCF-7 cells = test: Confocal microscope observation of intracellular localization; format: cell-based; conditions: peptide 1 μM with LysoTracker 70 nM for 2 h, Figure S8
Method in brief: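 MCF-7 cells grown in RPMI-1640 with 10% heat-inactivated FBS and 1% penicillin/streptomycin, then plated on glass-bottom dishes. They were co-incubated 2 h with peptide and LysoTracker, then stained with Hoechst33342 for 5 min and washed with PBS before confocal imaging.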

[2] = target: T1, VDR-mediated transcription in MCF-7 cells expressing the VDR (Homo sapiens, UniProt P11473); test: Dual-luciferase reporter gene assay of VDR-mediated transcription; format: cell-based; conditions: 3 μM peptide, 30 nM calcitriol defined as 100%, 16 h incubation
T1 sequence (P11473 1-427): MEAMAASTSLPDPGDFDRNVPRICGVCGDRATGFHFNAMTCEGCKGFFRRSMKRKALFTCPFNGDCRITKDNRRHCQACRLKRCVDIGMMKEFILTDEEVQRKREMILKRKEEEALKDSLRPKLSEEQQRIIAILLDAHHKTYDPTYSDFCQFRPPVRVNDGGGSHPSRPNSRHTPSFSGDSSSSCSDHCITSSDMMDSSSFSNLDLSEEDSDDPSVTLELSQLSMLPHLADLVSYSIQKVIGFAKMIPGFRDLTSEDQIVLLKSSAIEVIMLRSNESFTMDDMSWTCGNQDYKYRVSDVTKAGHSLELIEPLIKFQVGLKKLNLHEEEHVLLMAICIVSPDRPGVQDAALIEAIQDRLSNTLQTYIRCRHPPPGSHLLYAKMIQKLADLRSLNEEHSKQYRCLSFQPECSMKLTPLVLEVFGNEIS
Method in brief: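 MCF-7 cells (RPMI-1640, 10% heat-inactivated FBS, 1% penicillin/streptomycin) seeded at 4×10^4 cells/well and cultured 24 h. Cells were co-transfected by lipofection with a VDRE-firefly luciferase reporter and SV40-Renilla luciferase control. After 8 h, test compound was added with 1α,25(OH)₂D₃ (30 nM) for 16 h. Dual-luciferase activity was read in lysates, with 30 nM calcitriol activation set as 100%.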

Sequence of ligand binding domain of rat VDR with a deleted loop region (Ser165–Pro211) (rat) (P13053 212-423, stated change not applied): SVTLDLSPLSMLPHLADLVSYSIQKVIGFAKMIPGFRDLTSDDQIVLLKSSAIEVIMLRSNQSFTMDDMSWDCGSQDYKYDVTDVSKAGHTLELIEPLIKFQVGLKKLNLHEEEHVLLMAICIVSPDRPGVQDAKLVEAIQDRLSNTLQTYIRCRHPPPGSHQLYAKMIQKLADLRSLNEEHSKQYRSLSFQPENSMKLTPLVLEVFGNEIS

Molecule | inhibition of HL-60 cell differentiation at 1 μM (HL-60 cells) | relative value of IC50 (to SRC2-3) [1] | intracellular localization (confocal microscopy) (MCF-7 cells) | % Inhibition at 3 μM of VDR-mediated transcriptional activity [2] [%]
KENALLRYLLDKDGGGRRRRRRRRR-NH2 [Peptide 21] | did not inhibit cell differentiation |  |  | 
SRC2-3 peptide |  | 1 |  | 
CC(C)C[C@H](NC(=O)[C@H](C)NC(=O)[C@H](CC(N)=O)NC(=O)[C@H](CCC(=O)O)NC(=O)[C@@H](N)CCCCN)C(=O)N[C@@H](CC(C)C)C(=O)N[C@@H](CCCNC(=N)N)C(=O)N[C@@]1(C)CCCC=CCCC[C@@](C)(C(=O)N[C@@H](CC(=O)O)C(=O)NCC(=O)NCC(=O)NCC(=O)N[C@@H](CCCNC(=N)N)C(=O)N[C@@H](CCCNC(=N)N)C(=O)N[C@@H](CCCNC(=N)N)C(=O)N[C@@H](CCCNC(=N)N)C(=O)N[C@@H](CCCNC(=N)N)C(=O)N[C@@H](CCCNC(=N)N)C(=O)N[C@@H](CCCNC(=N)N)C(=O)N[C@@H](CCCNC(=N)N)C(=O)N[C@@H](CCCNC(=N)N)C(N)=O)NC(=O)[C@H](CC(=O)O)NC(=O)[C@H](CC(C)C)NC(=O)[C@H](CC(C)C)NC1=O [Peptide 24] | did not inhibit cell differentiation |  | broadly localized over the entire cell | 
CC(C)C[C@H](NC(=O)[C@H](CC(C)C)NC(=O)[C@]1(C)CCCC=CCCC[C@](C)(NC(=O)[C@H](CC(N)=O)NC(=O)[C@H](CCC(=O)O)NC(=O)[C@@H](N)CCCCN)C(=O)N[C@@H](CC(C)C)C(=O)N[C@@H](CC(C)C)C(=O)N[C@@H](CCCNC(=N)N)C(=O)N1)C(=O)N[C@@H](CC(=O)O)C(=O)N[C@@H](CCCCN)C(=O)N[C@@H](CC(=O)O)C(=O)NCC(=O)NCC(=O)NCC(=O)N[C@@H](CCCNC(=N)N)C(=O)N[C@@H](CCCNC(=N)N)C(=O)N[C@@H](CCCNC(=N)N)C(=O)N[C@@H](CCCNC(=N)N)C(=O)N[C@@H](CCCNC(=N)N)C(=O)N[C@@H](CCCNC(=N)N)C(=O)N[C@@H](CCCNC(=N)N)C(=O)N[C@@H](CCCNC(=N)N)C(=O)N[C@@H](CCCNC(=N)N)C(N)=O [Peptide 23] (H-KEN[S5]LLR[S5]LLDKDGGGRRRRRRRRR-NH2; staple 4-8) |  |  | localized in the endosome | 44.3
